Measured values as given in ChEMBL document CHEMBL4311953, “Targeting DNA Repair in Tumor Cells via Inhibition of ERCC1-XPF” (J Med Chem, 2019).
Activity calls are given as the source filed them. The calls are words filed in the database; no cut-off is given here.

Assays:
[1] = target: T1, DNA excision repair protein ERCC-1/DNA repair endonuclease XPF (Homo sapiens) (UniProt P07992+Q92889); test: Inhibition of human His6-tagged ERCC1-XPF endonuclease activity expressed in Escherichia coli BL21 (DE3) at 8 uM using [6-FAM-5'-CAGCGCTCGG(20T)CCGAGCGCTG-3'-dabcyl] as substrate measured for 12 mins by fluorescence assay
Method in brief: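 Real-time incision of 100 nM 6-FAM/dabcyl stem-loop substrate by 25 ng recombinant ERCC1-XPF in 50 mM Tris-Cl pH 8, 20 mM NaCl, 0.5 mM DTT, 0.75 mM MnCl₂ at 25°C; fluorescence (ex 485/em 520 nm) read for 12 min.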

[2] = target: T1, DNA excision repair protein ERCC-1/DNA repair endonuclease XPF (Homo sapiens); test: Binding affinity to human His6-tagged ERCC1-XPF expressed in Escherichia coli BL21 (DE3) assessed as tryptophan fluorescence quenching at 2 uM by spectrofluorimetric method relative to control
Method in brief: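 Intrinsic tryptophan fluorescence of purified ERCC1-XPF (13–20 nM) with 2 μM ligand added from stock, protein dilution kept below 3%; excitation 295 nm, quenching read at 330 nm, room temperature.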

[3] = Binding affinity to 6-FAM-5'-CAGCGCTCGG(20T)CCGAGCGCTG-3'-dabcyl DNA (unknown origin) by spectrofluorimetric method
Method in brief: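 FAM/dabcyl-labelled stem-loop DNA substrate excited at 490 nm, emission at 520 nm followed as a function of ligand concentration; Kd obtained by nonlinear regression assuming unimodal binding.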

[4] = target: T1, DNA excision repair protein ERCC-1/DNA repair endonuclease XPF (Homo sapiens); test: Inhibition of ERCC1-XPF-mediated nucleotide excision repair in human HCT116 cells assessed as reduction in removal of UV-induced cyclobutane pyrimidine dimer by measuring cyclobutane pyrimidine dimer level at 2 uM incubated for 1 hr prior to compound washout followed by 8 J/m2 UV irradiation and subsequent compound addition and measured after 24 hrs by DAPI staining-based immunofluorescence assay (reference value: 80%); type: cell-based; parameters: scale not given: the % may be the effect or the level left
Method in brief: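 HCT-116 cells on coverslips, 1 h compound pretreatment, 8 J/m² UV-C (254 nm), then fresh medium with compound at 37°C up to 24 h. Fixed, HCl-denatured, stained with anti-thymine dimer antibody plus fluorescent secondary, DAPI mount. Intensity from 50 random cells per treatment, normalized; Student's t-test.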

[5] = target: T1, DNA excision repair protein ERCC-1/DNA repair endonuclease XPF (Homo sapiens); test: Time dependent inhibition of human His6-tagged ERCC1-XPF endonuclease activity expressed in Escherichia coli BL21 (DE3) at 3 uM using [6-FAM-5'-CAGCGCTCGG(20T)CCGAGCGCTG-3'-dabcyl] as substrate in presence of 5 to 10% DMSO by fluorescence assay
Method in brief: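 ERCC1-XPF preincubated with 3 μM compound in 10% or 5% DMSO; reactions started at T0 with substrate, or at T12 […]. Same stem-loop incision read-out (ex 485/em 520) in Tris-Cl pH 8, MnCl2 buffer at 25°C.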

HCT-116 [6] = test: Potentiation of cyclophosphamide-induced cytotoxicity against human XPF-knockout HCT116 cells assessed as reduction in colony formation at 2 uM incubated for 4 hrs prior to 300 uM cyclophosphamide addition for 24 hrs followed by compound washout and subsequent compound redosing and measured after 8 days by crystal violet staining-based assay; type: functional; parameters: scale not given: the % may be the effect or the level left
Cytochrome P450 2D6 = Cytochrome P450 2D6 (Homo sapiens, UniProt P10635); test: Inhibition of CYP2D6 (unknown origin); type: ADME
HCT-116 [7] = test: Cytotoxicity against human HCT116 cells assessed as reduction in colony formation at 1 to 2 uM; settings: hct-116, 2 µM
Cytochrome P450 2C19 = Cytochrome P450 2C19 (Homo sapiens, UniProt P33261); test: Inhibition of CYP2C19 (unknown origin); type: ADME
Cytochrome P450 3A4 = Cytochrome P450 3A4 (Homo sapiens, UniProt P08684); test: Inhibition of CYP3A4 (unknown origin) using midazolam as substrate; type: ADME
[8] = Binding affinity to RED-tris-NTA at 10 uM measured after 20 mins by microscale thermophoresis assay
Method in brief: (§1)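 Truncated His-tagged dERCC1 (96-297) and dXPF (667-916) from BL21(DE3), labelled with RED-tris-NTA, at 20 nM singly or as equimolar dimer in 20 mM HEPES pH 7.4, 50 mM NaCl, 1 mM DTT, 2 mM MgCl2, 5% glycerol, 0.01% CHAPS; 10 μM compound or DMSO, 20 min room temperature; MST at high power, 670 nm emission.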

HCT-116 [9] = test: Potentiation of cyclophosphamide-induced cytotoxicity against human XPF-knockout HCT116 cells assessed as reduction in colony formation at 2 uM incubated for 4 hrs prior to 50 uM cyclophosphamide addition for 24 hrs followed by compound washout and subsequent compound redosing and measured after 8 days by crystal violet staining-based assay; type: functional, cell-based
Cytochrome P450 2C9 = Cytochrome P450 2C9 (Homo sapiens, UniProt P11712); test: Inhibition of CYP2C9 (unknown origin); type: ADME
[10] = Protein binding in serum (unknown origin); type: ADME, cell-free
HCT-116 [11] = test: Phototoxicity against human HCT116 cells assessed as reduction in colony formation at 2 uM incubated for 1 hr prior to compound washout followed by 254 nm UV irradiation and subsequent compound addition measured after 10 days by crystal violet staining-based assay; type: functional, cell-based
Method in brief: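 HCT-116 cells plated in triplicate (100-800 cells), attached overnight, treated 1 h with 1 or 2 μM compound, exposed to 0-10 J/m² 254 nm UV-C, then grown 10 days with inhibitor at 37°C, 5% CO₂. Crystal violet stained colonies counted; plating efficiency and surviving fraction calculated; three independent sets.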

HCT-116 [12] = test: Potentiation of cyclophosphamide-induced cytotoxicity against human HCT116 cells assessed as reduction in colony formation at 2 uM incubated for 4 hrs prior to 300 uM cyclophosphamide addition for 24 hrs followed by compound washout and subsequent compound redosing and measured after 8 days by crystal violet staining-based assay; type: functional; parameters: scale not given: the % may be the effect or the level left
Method in brief: (§2)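 HCT-116 cells plated in triplicate, attached overnight, pretreated 4 h with 1 or 2 μM compound, then cyclophosphamide (0-300 μM) added for 24 h; medium replaced with compound alone and incubated 8 more days at 37°C, 5% CO₂. Crystal violet colonies counted, surviving fraction calculated; three independent sets, Student's t-test.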

HCT-116 [13] = test: Potentiation of cyclophosphamide-induced cytotoxicity against human HCT116 cells assessed as reduction in colony formation at 2 uM incubated for 4 hrs prior to 50 uM cyclophosphamide addition for 24 hrs followed by compound washout and subsequent compound redosing and measured after 8 days by crystal violet staining-based assay; type: functional, cell-based; method in brief: as §2
[14] = target: T1, DNA excision repair protein ERCC-1/DNA repair endonuclease XPF (Homo sapiens); test: Binding affinity to human N-terminal His6-tagged RED-tris-NTA labelled ERCC1 (96 to 297 residues)-XPF (667 to 916 residues) expressed in Escherichia coli BL21 (DE3) at 10 uM measured after 20 mins by microscale thermophoresis assay; method in brief: as §1
[15] = Efflux ratio of permeability in human Caco2 cells; type: ADME, cell-based; settings: Caco-2
[16] = Stability of the compound in human liver microsomes; type: ADME, Microsome
Cytochrome P450 1A2 = target: T2, Cytochrome P450 1A2 (Homo sapiens, UniProt P05177); test: Inhibition of CYP1A2 (unknown origin); type: ADME
T2 sequence (P05177 whole entry): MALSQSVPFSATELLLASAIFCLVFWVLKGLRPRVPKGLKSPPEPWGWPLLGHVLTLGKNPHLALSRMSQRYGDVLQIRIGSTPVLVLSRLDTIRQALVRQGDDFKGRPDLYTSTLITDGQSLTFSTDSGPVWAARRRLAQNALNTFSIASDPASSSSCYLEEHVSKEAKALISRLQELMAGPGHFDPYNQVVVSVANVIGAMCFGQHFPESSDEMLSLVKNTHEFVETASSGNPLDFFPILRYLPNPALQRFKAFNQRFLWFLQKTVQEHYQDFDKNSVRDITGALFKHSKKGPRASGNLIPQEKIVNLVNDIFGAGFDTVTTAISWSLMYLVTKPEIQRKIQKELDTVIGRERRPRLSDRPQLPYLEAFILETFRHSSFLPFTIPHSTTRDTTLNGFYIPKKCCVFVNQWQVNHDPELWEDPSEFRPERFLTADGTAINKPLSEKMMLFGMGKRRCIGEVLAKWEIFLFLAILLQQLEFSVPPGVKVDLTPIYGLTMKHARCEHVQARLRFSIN

[17] = target: T3, DNA excision repair protein ERCC-1/DNA repair endonuclease XPF (Homo sapiens, UniProt P07992+Q92889)
T3 sequence (P07992 whole entry): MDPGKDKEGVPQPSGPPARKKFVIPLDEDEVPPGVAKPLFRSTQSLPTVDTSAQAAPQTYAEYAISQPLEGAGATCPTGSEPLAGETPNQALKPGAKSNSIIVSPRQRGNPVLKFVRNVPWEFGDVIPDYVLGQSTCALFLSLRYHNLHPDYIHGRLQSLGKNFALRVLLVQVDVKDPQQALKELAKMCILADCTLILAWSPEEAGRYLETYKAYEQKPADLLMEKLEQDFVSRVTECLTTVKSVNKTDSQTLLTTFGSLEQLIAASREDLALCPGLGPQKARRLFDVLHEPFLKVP
T3 sequence (Q92889 whole entry): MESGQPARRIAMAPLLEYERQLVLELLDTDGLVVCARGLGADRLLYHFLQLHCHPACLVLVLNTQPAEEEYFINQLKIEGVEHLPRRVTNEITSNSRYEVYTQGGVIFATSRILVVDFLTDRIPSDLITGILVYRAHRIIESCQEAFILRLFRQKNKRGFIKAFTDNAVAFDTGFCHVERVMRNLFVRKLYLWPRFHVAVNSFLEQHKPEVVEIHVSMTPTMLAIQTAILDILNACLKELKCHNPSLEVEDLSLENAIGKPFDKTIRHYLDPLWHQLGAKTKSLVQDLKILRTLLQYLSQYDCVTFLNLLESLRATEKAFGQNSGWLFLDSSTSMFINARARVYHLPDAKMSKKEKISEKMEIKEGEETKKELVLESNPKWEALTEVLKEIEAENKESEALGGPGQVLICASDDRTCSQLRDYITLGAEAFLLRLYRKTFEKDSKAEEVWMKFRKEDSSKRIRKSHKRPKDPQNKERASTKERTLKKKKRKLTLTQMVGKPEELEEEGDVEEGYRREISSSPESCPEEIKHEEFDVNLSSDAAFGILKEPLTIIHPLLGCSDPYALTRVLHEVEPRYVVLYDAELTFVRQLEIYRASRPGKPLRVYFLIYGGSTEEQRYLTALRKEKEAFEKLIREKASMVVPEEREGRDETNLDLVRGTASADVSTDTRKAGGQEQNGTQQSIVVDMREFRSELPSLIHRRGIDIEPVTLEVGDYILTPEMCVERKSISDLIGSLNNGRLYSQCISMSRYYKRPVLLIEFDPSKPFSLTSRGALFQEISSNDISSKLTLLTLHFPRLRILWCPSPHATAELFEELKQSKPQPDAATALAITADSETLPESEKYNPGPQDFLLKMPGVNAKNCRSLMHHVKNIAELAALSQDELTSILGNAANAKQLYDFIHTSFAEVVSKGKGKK

[18] = target: T1, DNA excision repair protein ERCC-1/DNA repair endonuclease XPF (Homo sapiens); test: Inhibition of ERCC1-XPF-mediated nucleotide excision repair in human HCT116 cells assessed as reduction in removal of UV-induced cyclobutane pyrimidine dimer at 2 uM incubated for 1 hr prior to compound washout followed by 8 J/m2 UV irradiation and subsequent compound addition and measured after 24 hrs by DAPI staining-based immunofluorescence assay; type: cell-based
Method in brief: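 HCT-116 cells on coverslips pretreated 1 h with compound, then 8 J/m² UV-C (254 nm) and re-fed medium with compound; incubated at 37°C up to 24 h. Methanol-fixed, HCl-denatured cells stained with anti-thymine dimer antibody and fluorescent secondary, DAPI mounted. Intensity quantified from 50 random cells per treatment; Student's t-test.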

Chain of Cytochrome P450 2C9 (P11712 whole entry): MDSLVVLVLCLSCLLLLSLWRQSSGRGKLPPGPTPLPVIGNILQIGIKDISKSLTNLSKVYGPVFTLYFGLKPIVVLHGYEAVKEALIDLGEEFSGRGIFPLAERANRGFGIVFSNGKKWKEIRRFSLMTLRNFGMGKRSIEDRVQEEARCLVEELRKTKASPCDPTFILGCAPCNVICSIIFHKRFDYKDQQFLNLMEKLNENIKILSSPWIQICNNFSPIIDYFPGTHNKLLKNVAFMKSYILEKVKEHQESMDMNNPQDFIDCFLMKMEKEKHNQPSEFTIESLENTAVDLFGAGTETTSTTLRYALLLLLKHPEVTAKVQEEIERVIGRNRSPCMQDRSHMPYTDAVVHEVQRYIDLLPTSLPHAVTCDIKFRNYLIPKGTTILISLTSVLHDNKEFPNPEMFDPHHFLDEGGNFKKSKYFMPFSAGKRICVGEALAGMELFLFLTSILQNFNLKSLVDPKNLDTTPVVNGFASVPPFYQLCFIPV
Chain of Cytochrome P450 2C19 (P33261 whole entry): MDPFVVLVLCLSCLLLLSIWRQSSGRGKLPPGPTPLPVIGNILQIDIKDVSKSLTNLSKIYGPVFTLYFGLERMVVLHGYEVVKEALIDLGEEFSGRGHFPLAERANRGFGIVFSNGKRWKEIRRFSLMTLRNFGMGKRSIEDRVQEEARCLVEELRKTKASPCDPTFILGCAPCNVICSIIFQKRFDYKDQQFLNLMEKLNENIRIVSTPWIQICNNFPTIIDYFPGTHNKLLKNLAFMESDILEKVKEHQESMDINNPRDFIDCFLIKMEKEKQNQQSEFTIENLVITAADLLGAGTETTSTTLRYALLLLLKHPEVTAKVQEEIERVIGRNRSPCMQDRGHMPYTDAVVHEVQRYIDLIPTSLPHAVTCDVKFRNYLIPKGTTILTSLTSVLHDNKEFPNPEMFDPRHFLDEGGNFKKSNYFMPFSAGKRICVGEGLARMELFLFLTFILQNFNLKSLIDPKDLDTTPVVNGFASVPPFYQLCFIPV
Chain of Cytochrome P450 2D6 (P10635 whole entry): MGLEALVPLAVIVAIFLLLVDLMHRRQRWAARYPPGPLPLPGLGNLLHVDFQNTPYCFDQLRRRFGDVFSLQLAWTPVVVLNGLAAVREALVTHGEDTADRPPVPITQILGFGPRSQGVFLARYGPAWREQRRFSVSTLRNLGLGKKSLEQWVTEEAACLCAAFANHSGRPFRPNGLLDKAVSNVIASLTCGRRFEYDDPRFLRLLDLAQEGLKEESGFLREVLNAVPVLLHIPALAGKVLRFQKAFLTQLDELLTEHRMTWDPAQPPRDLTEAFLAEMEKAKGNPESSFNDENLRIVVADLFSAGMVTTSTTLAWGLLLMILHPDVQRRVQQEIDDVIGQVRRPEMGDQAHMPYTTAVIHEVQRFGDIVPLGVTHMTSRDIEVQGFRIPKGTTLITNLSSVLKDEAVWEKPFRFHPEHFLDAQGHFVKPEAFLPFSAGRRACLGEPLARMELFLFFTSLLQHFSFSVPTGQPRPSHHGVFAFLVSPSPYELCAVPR
Chain of Cytochrome P450 3A4 (P08684 whole entry): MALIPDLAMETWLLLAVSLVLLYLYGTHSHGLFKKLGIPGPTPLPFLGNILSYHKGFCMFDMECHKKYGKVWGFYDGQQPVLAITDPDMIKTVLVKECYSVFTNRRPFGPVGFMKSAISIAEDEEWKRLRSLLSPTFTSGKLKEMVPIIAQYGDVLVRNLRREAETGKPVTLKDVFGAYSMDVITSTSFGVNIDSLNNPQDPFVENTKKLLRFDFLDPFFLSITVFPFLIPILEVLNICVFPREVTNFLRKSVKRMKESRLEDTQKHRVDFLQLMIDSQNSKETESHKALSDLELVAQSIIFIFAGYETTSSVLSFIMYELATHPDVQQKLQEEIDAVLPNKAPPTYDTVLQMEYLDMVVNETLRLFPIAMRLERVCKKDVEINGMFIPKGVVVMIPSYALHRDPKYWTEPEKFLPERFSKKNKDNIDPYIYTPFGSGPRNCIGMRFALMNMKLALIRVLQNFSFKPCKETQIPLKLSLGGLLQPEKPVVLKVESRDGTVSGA

COc1ccc2nc3cc(Cl)ccc3c(Nc3ccc(O)c(CN4CCN(C5CCCCC5)CC4)c3)c2c1
inhibition [1]: Active

COc1ccc2nc3cc(Cl)ccc3c(Nc3ccc(O)c(CN4CCN(CCN(C)C)CC4)c3)c2c1
Activity [2]: 23%
Kd [3]: 2100 nM
inhibition [1]: Active
Activity [4]: 60%
TDI [5]: Active
Activity (HCT-116 [6]): 100%
IC50 (Cytochrome P450 2D6): > 1000 nM
Activity (HCT-116 [7]): Non-Toxic
IC50 (Cytochrome P450 2C19): > 1000 nM
IC50 (Cytochrome P450 3A4): > 1000 nM
Activity [8]: inactive
Activity (HCT-116 [9]): Active
IC50 (Cytochrome P450 2C9): > 1000 nM
PB [10]: Active
Activity (HCT-116 [11]): Active
Activity (HCT-116 [12]): 100%
Activity (HCT-116 [13]): Active
Activity [14]: Active

COc1ccc2nc3cc(Cl)ccc3c(Nc3ccc(O)c(CN4CCN(C)CC4)c3)c2c1
inhibition [1]: Active
IC50 (Cytochrome P450 2D6): 1000 to 10000 nM
efflux ratio [15]: 11.2
IC50 (Cytochrome P450 2C19): 10000 to 50000 nM
IC50 (Cytochrome P450 3A4): 1000 to 10000 nM
IC50 (Cytochrome P450 2C9): 10000 to 50000 nM
PB [10]: Active
Stability [16]: Unstable
IC50 (Cytochrome P450 1A2): 10000 to 50000 nM
IC50 [17]: 1860 nM

COc1ccc2nc3cc(Cl)ccc3c(Nc3ccc(O)c(CN4CCN(c5ccc(Cl)c(Cl)c5)CC4)c3)c2c1
Activity [2]: 3%
inhibition [18]: inactive
